From ChEMBL document CHEMBL1828529, “Novel human mPGES-1 inhibitors identified through structure-based virtual screening” (Bioorg Med Chem, 2011)

Biological target: T1, Prostaglandin E synthase (Homo sapiens, UniProt O14684)
T1 sequence (O14684 whole entry): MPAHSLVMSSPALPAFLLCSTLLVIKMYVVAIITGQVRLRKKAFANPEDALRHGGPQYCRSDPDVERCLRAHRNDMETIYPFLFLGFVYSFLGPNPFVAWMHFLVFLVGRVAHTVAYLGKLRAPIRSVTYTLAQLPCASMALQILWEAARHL
Assay: Inhibition of human recombinant microsomal PGES-1 expressed in freestyle 293-f cells assessed as conversion of PGH2 to PGE2 after 15 mins by enzyme immunoassay
Format: cell-based
In short: (§1)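 Reaction in 0.2 M sodium phosphate pH 7.2 stock with 0.1 M GSH stock. Enzyme and inhibitor preincubated 15 min at room temperature, then started with cold PGH2 (1 μM final) on ice. Stopped after 30 s with SnCl2 in ethanol. PGE2 measured by enzyme immunoassay against an enzyme-free blank.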

SMILES | IC50 [µM]
COCCN(c1ccc(/C=C2\S/C(=N\c3ccccc3)N(C(C)C(=O)O)C2=O)cc1)c1ccccc1OC (centres undefined) | 3.5

Biological target: T1, Prostaglandin E synthase
Assay: Inhibition of microsomal PGES
In short: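 Compound was preincubated with enzyme for 15 min at room temperature. PGH2 (1 μM final) was added on ice, and the reaction was stopped after 30 s with SnCl2. PGE2 was measured by EIA against an enzyme-free blank.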

SMILES | IC50 [µM]
CS(=O)(=O)Nc1ccc([N+](=O)[O-])cc1OC1CCCCC1 [NS-398] | 20
CC1=C(CC(=O)O)c2cc(F)ccc2/C1=C\c1ccc([S+](C)[O-])cc1 (centres undefined) | 80

Biological target: T2, Prostaglandin E synthase (Homo sapiens) (UniProt O14684)
T2 sequence (whole entry): T1 sequence (O14684 whole entry)
Assay: Inhibition of human recombinant microsomal PGES-1 expressed in freestyle 293-f cells assessed as conversion of PGH2 to PGE2 at 10 uM after 15 mins by enzyme immunoassay
Format: cell-based
In short: as §1

SMILES | inhibition [%]
COCCN(c1ccc(/C=C2\S/C(=N\c3ccccc3)N(C(C)C(=O)O)C2=O)cc1)c1ccccc1OC (centres undefined) | 83
O=[N+]([O-])C(/C=C(\Cl)[N+](=O)[O-])=C(N1CCCCC1)N1CCCCC1 | 15
CC1(C)C(c2ccc(Cl)cc2)N(O)C2(CCCCC2=O)N1O (centres undefined) | 43
N#CCC(=O)N/N=C(\c1nc2ccc(Cl)cc2nc1O)C(O)c1ccc(Cl)cc1 (centres undefined) | 50
CCN1C(=O)C2Cc3c([nH]c4ccccc34)C(c3ccc(Cl)cc3)N2C1=O (centres undefined) | 10
O=[N+]([O-])c1cc2c(c([N+](=O)[O-])c1)Nc1ccccc1N=C2c1ccc(Cl)cc1 | 26
Cc1c(C(=O)O)ccc2c1NC(c1ccc(OCC#N)cc1)C1CC=CC21 (centres undefined) | 39
CCOC(=O)Cn1c(=O)c2c(nc3n2CCCN3c2ccc(OCC)cc2)n(C)c1=O | 39
CC1CCc2c(sc3ncnc(SC(C)C(=O)O)c23)C1 (centres undefined) | 16
CC(=O)NC(Cc1ccc(C)cc1)C(=O)NC(Cc1ccc(F)cc1)C(=O)N1CCC(OCc2ccccc2)CC1CCCNC(=N)N (centres undefined) | 31
O=C(O)CSc1nc2sc3c(c2c(=O)n1Cc1ccccc1)CCCCC3 | 20
